One data set concerns the target T1, HsIYD containing FMNox (Homo sapiens, UniProt Q6PHW0).
T1 sequence (Q6PHW0 with tags, fused parts or gaps): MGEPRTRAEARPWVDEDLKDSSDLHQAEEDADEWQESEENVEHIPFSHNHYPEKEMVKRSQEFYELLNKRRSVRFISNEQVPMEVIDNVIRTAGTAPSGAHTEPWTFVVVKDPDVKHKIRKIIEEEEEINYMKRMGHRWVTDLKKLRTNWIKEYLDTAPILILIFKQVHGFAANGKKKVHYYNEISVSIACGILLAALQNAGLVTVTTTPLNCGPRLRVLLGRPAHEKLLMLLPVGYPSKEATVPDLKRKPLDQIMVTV
The experiment in a line: Binding affinity to HsIYD containing oxidized FMN. The procedure, abridged: (§1)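 HsIYD (residues 2–31 removed) was expressed as a SUMO fusion and purified by Ni2+ affinity and size exclusion. HhIYD carried a C-terminal His6 tag and was purified by Ni2+ affinity. Ligand was titrated into 3 μM enzyme in 110 mM potassium phosphate pH 7.4, stirred, at 25 °C. Flavin fluorescence (ex 450, em 516 nm) was read 2 min after each addition. Kd was fitted from fractional remaining fluorescence versus total enzyme and ligand.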

In a further data set the target is T2, HhIYD containing FMNox (Haliscomenobacter hydrossis, UniProt F4KU78).
T2 sequence (F4KU78 1-222): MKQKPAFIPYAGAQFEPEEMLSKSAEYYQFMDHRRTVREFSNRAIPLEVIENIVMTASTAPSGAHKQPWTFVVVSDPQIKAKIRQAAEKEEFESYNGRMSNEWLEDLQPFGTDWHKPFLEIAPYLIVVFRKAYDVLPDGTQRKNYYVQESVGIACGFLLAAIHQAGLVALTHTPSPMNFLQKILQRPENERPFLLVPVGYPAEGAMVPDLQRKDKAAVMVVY
The experiment in a line: Binding affinity to HhIYD containing oxidized FMN. The method, boiled down:
as §1

A short description of data set [1]: Estimated phenol pKa and phenolate fraction of substrates. Conditions: assay conditions of pH 7.4, based on estimated pKa. The format is physicochemical.
Data set [2] has as its target T3, HsIYD reconstituted with FMN analogues (Homo sapiens, UniProt Q6PHW0).
T3 sequence (Q6PHW0 with tags, fused parts or gaps): T1 sequence (Q6PHW0 with tags, fused parts or gaps)
The format is biochemical. Conditions: I-Tyr as substrate, HsIYD reconstituted with the cofactor, pH 7.4. The method, boiled down:
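FMN was stripped from column-bound SUMO–HsIYD with 0.6 to 1.5 M guanidinium HCl, then the gradient was reversed. The protein was loaded with 200 μM flavin analogue for 4 h at 4 °C and washed. It was eluted with 250 mM imidazole, the tag was cleaved, and size exclusion followed. Turnover used 70–80 nM enzyme, 100 mM potassium phosphate pH 7.4, 0.5% dithionite and 25 °C, with HPLC product detection.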

The conditions of data set [3]: free in neutral aqueous solution at 25 °C; cited from earlier work.
For data set [4] the following is noted: cited from earlier work.
The target in data set [5] is T4, IYD from Haliscomenobacter hydrossis (HhIYD) (Haliscomenobacter hydrossis, UniProt F4KU78).
T4 sequence (F4KU78 1-222): T2 sequence (F4KU78 1-222)
Put plainly: Catalytic deiodination. Conditions: I-Tyr turnover, pL 7.4, 100 mM potassium phosphate. The format is biochemical.

For data set [6], the target named is T5, Iodotyrosine deiodinase (Human, HsIYD) (Homo sapiens, UniProt Q6PHW0).
T5 sequence (Q6PHW0 with tags, fused parts or gaps): T1 sequence (Q6PHW0 with tags, fused parts or gaps)
Put plainly: Catalytic deiodination. The format is biochemical. The settings on record: 100 mM potassium phosphate pH 7.4, 0.5% sodium dithionite.

The target in another data set is T6, HhIYD (Haliscomenobacter hydrossis, UniProt F4KU78).
T6 sequence (F4KU78 1-222): T2 sequence (F4KU78 1-222)
The experiment in a line: Competitive inhibition of I-Tyr dehalogenation by HhIYD. The format is biochemical. The method, boiled down:
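His6-tagged HhIYD (70–80 nM final) was incubated with I-Tyr in 111 mM potassium phosphate pH 7.4 at 25 °C. Dithionite (5% in 5% sodium bicarbonate) was added at one-tenth volume as reductant. Deiodinated product was quantified by reverse-phase C18 HPLC. The test compound was included as a competitive inhibitor, giving Ki against the reduced enzyme.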

Marks after values point to notes of the source that are not given here.

As for `Cc1cc(C[C@H](N)C(=O)O)cc(I)c1O` [I-Me-Tyr, 3-Iodo-5-methyltyrosine], the Kd at HsIYD containing FMNox was 2.6 ± 0.03 µM; at HhIYD containing FMNox, 1.7 ± 0.1 µM. Besides, in [1], the “fraction existing in phenolate form” value is recorded as 3.4%.
For `COc1cc2c(cc1C)nc1c(=O)[nH]c(=O)nc-1n2C[C@H](O)[C@H](O)[C@H](O)COP(=O)(O)O` [8-MeO-FMN, 8-methoxy-desmethylFMN], the kcat in data set [2] is reported as 9.0 ± 0.3 s^−1 × 10^−2. In addition, the redox potential in data set [3] was −260^c mV.
Regarding `N[C@@H](Cc1cc(I)c(O)c(I)c1)C(=O)O` [I2-Tyr, diiodotyrosine], the “pKa of the α-ammonium group” value in data set [4] is given as 7.8.
As for `Cc1cc2c(cc1Cl)nc1c(=O)[nH]c(=O)nc-1n2C[C@H](O)[C@H](O)[C@H](O)COP(=O)(O)O` [7-Cl-FMN], in data set [2], the kcat is recorded as 3.3 ± 0.2 s^−1 × 10^−2. Also, the redox potential in data set [3] is given as −128^d mV.
For the molecule `N#Cc1cc(C[C@H](N)C(=O)O)cc(I)c1O` [I-CN-Tyr, 3-cyano-5-iodotyrosine], the Kd on HsIYD containing FMNox was 7 ± 0.03 µM; on HhIYD containing FMNox it was 7.3 ± 0.4 µM. In addition, the “fraction existing in phenolate form” value in data set [1] is given as 98%.
For the molecule `N[C@@H](Cc1ccc(O)c(I)c1)C(=O)O` [I-Tyr, iodotyrosine], the Km in data set [5] (D2O) was 12 ± 4 µM; in data set [5] (H2O, 9% glycerol), 13 ± 4 µM; in data set [5] (H2O), 23 ± 4 µM; in data set [6], 19 ± 3 µM. In addition, the kcat amounted to 0.41 ± 0.05 s⁻¹ in data set [5] (D2O); 0.39 ± 0.05 s⁻¹ in [5] (H2O, 9% glycerol); 0.64 ± 0.08 s⁻¹ in [5] (H2O); 0.12 ± 0.008 s⁻¹ in [6].
Consider `COc1cc(C[C@H](N)C(=O)O)cc(I)c1O` [I-MeO-Tyr, 3-iodo-5-methoxytyrosine], for which the values for the Kd on HsIYD containing FMNox and on HhIYD containing FMNox were 6.3 ± 0.3 µM and 4.3 ± 0.4 µM, respectively.
For the molecule `N[C@@H](Cc1ccc(O)c(F)c1)C(=O)O` [fluorotyrosine, 3-fluorotyrosine], the Ki on HhIYD was 10.7 ± 0.1 µM.
Consider `Cc1cc2nc3c(=O)[nH]c(=O)nc-3n(C[C@H](O)[C@H](O)[C@H](O)COP(=O)(O)O)c2cc1C` [FMN, Flavin Mononucleotide], for which the kcat in data set [2] came out at 5.2 ± 0.2 s^−1 × 10^−2. Also, the redox potential in [3] was −205^d mV.
Regarding `N[C@@H](Cc1cc(F)c(O)c(I)c1)C(=O)O` [I-F-Tyr, 3-fluoro-5-iodotyrosine], the Kd at HsIYD containing FMNox is 0.9 ± 0.1 µM; on HhIYD containing FMNox, 6.9 ± 0.3 µM.
